Data taken from ChEMBL document CHEMBL3393034, “Discovery of piperidine ethers as selective orexin receptor antagonists (SORAs) inspired by filorexant” (Bioorg Med Chem Lett, 2015).
≈ marks a conversion by molar mass, not a printed value. Calls of active or inactive are those of the source. No cut-off for these calls is given here.

What was measured:
Orexin receptor type 2 [1] = target: T1, Orexin receptor type 2 (Homo sapiens, UniProt O43614); assay: Antagonist activity at human OX2R by radioligand displacement assay
T1 sequence (O43614 whole entry): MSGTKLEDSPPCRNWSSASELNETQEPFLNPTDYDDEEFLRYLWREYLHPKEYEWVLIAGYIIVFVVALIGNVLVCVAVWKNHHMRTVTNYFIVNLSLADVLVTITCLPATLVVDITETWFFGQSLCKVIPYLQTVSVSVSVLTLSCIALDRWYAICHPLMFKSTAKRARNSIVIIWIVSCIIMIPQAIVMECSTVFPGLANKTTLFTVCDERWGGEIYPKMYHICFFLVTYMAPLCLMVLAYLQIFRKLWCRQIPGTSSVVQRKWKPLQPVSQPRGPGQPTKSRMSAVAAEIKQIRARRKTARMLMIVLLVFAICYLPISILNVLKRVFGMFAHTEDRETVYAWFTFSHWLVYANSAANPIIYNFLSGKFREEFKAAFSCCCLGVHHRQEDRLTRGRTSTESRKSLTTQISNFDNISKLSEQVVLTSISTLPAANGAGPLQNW
How it was run: (§1)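 Radioligand-displacement binding assay at the human orexin receptor; affinity expressed as Ki; data for racemates unless otherwise noted.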

[2] = target: T2, Orexin/Hypocretin receptor type 1 (Homo sapiens, UniProt O43613); assay: Antagonist activity at human OX1R by radioligand displacement assay; how it was run: as §1
T2 sequence (O43613 whole entry): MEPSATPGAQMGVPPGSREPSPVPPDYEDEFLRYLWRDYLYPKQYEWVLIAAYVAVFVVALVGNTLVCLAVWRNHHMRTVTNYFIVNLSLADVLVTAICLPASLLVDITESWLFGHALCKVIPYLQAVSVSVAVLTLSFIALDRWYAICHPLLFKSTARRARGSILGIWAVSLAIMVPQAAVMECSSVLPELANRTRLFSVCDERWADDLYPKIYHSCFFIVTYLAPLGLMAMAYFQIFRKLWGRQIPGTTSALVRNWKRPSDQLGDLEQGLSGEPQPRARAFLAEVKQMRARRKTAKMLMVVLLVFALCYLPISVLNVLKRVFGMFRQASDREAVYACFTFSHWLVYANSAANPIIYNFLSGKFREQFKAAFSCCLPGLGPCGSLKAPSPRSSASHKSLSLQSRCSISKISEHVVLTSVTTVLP

Homo sapiens = species: Homo sapiens; assay: Selectivity ratio of Ki for human OX1R to Ki for human OX2R
How it was run: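 Selectivity index for OX2R over OX1R, calculated from radioligand-displacement binding Ki values at the two human receptors.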

Orexin receptor type 2 [3] = target: T1, Orexin receptor type 2; assay: Antagonist activity at human OX2R by FLIPR assay
How it was run: (§2)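 Functional FLIPR readout in CHO cells engineered to overexpress the human orexin receptor; antagonism expressed as IC50.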

[4] = target: T2, Orexin/Hypocretin receptor type 1; assay: Antagonist activity at human OX1R by FLIPR assay; how it was run: as §2
[5] = Lipophilicity, log D of the compound by HPLC analysis; type: physicochemical
[6] = Fraction unbound in human plasma; type: ADME, cell-free
[7] = Fraction unbound in rat plasma; type: ADME, cell-free
[8] = Plasma protein binding in human; type: ADME, cell-free; details: read-out: PPB (converted)
[9] = Plasma protein binding in rat; type: ADME, cell-free; details: read-out: PPB (converted)
[10] = Aqueous solubility of the compound at pH 2; type: physicochemical; details: aqueous medium
[11] = Aqueous solubility of the compound at pH 7; type: physicochemical; details: aqueous medium
[12] = Clearance in Sprague-Dawley rat at 2 mg/kg, iv; type: ADME, organism-based; design: dose 2 mg/kg, route intravenous; details: in vivo
How it was run: (§3)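 Sprague–Dawley rats were dosed intravenously at 2 mg/kg and orally at 10 mg/kg. Readouts were clearance (mL/min/kg), terminal half-life, plasma AUC (µM•h) and oral bioavailability (%).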

[13] = Clearance in beagle dog at 0.125 mg/kg, iv; type: ADME, organism-based, Canis lupus familiaris; design: dose 0.125 mg/kg, route intravenous; details: in vivo
How it was run: (§4)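 Beagle dogs were dosed intravenously at 0.125 mg/kg and orally at 3 mg/kg. Readouts were clearance (mL/min/kg), terminal half-life, and oral AUC (µM•h), Cmax (µM), Tmax (h) and bioavailability (%).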

[14] = Half life in Sprague-Dawley rat at 2 mg/kg, iv; type: ADME, organism-based; design: dose 2 mg/kg, route intravenous; details: in vivo; how it was run: as §3
[15] = Half life in beagle dog at 0.125 mg/kg, iv; type: ADME, organism-based, Canis lupus familiaris; design: dose 0.125 mg/kg, route intravenous; details: in vivo; how it was run: as §4
[16] = AUC in Sprague-Dawley rat at 10 mg/kg, po; type: ADME, organism-based; design: dose 10 mg/kg, route oral; details: plasma; how it was run: as §3
[17] = AUC in beagle dog at 3 mg/kg, po; type: ADME, organism-based, Canis lupus familiaris; design: dose 3 mg/kg, route oral; details: plasma; how it was run: as §4
[18] = Cmax in beagle dog at 3 mg/kg, po; type: ADME, organism-based, Canis lupus familiaris; design: dose 3 mg/kg, route oral; details: in vivo; how it was run: as §4
[19] = Tmax in beagle dog at 3 mg/kg, po; type: ADME, organism-based, Canis lupus familiaris; design: dose 3 mg/kg, route oral; details: in vivo; how it was run: as §4
[20] = Oral bioavailability in Sprague-Dawley rat at 10 mg/kg; type: ADME, organism-based; details: in vivo; how it was run: as §3
[21] = Oral bioavailability in beagle dog at 3 mg/kg; type: ADME, organism-based, Canis lupus familiaris; details: in vivo; how it was run: as §4
Rattus norvegicus [22] = assay: Ex vivo receptor occupancy of OX2R in rat at 30 mg/kg, po after 30 mins; type: functional
How it was run: (§5)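 Rats received a single 30 mg/kg oral dose. Receptor occupancy, plasma level and CSF level were determined at t = 30 min.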

[23] = Plasma concentration in rat at 30 mg/kg, po after 30 mins; type: ADME, organism-based; design: dose 30 mg/kg, route oral; how it was run: as §5
[24] = Drug uptake in rat CSF at 30 mg/kg, po after 30 mins; type: ADME, organism-based; design: dose 30 mg/kg, route oral; details: cerebrospinal fluid, read-out: Drug uptake; how it was run: as §5
P-gp = assay: Binding affinity to human P-gp assessed as apparent passive permeability; type: ADME; details: not told
Rattus norvegicus [25] = assay: Effect on sleep-wake cycle in rat assessed as change in active wake at 30 mg/kg, po after 30 mins relative to vehicle-treated control; type: functional, organism-based; design: dose 30 mg/kg
How it was run: (§6)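 EEG-telemetry in rats, 30 mg/kg oral versus vehicle (20% vitamin E TPGS). Dosing was at 09:00 in the active phase (ZT 17:00, 7 h before lights on), recorded from 30 min pre-dose to 2 h post-dose. Active wake, light, delta and REM sleep were scored as means in 10-min bins. Balanced crossover over 3 consecutive days, N=6.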

Rattus norvegicus [26] = assay: Effect on sleep-wake cycle in rat assessed as increase in delta sleep at 30 mg/kg, po after 30 mins relative to vehicle-treated control; type: functional, organism-based; design: dose 30 mg/kg; how it was run: as §6
Rattus norvegicus [27] = assay: Effect on sleep-wake cycle in rat assessed as increase in REM sleep at 30 mg/kg, po after 30 mins relative to vehicle-treated control; type: functional, organism-based; design: dose 30 mg/kg; how it was run: as §6
[28] = AUC in Sprague-Dawley rat at 30 mg/kg, po; details: plasma
[29] = Cmax in Sprague-Dawley rat at 30 mg/kg, po; details: in vivo
[30] = Tmax in Sprague-Dawley rat at 30 mg/kg, po; details: in vivo
[31] = Oral bioavailability in Sprague-Dawley rat at 30 mg/kg; details: in vivo

## Cc1ccc(-n2nccn2)c(C(=O)N2CCCC(Oc3ccc(F)c(C)c3)C2)c1 (stereo unspecified)
Orexin receptor type 2 [1]
  Ki: 55 nM
[2]
  Ki: 106 nM
Homo sapiens
  Ratio Ki: 2

## C[C@@H]1CC[C@@H](Oc2ccnc3c(F)cccc23)CN1C(=O)c1ccccc1-c1cccnc1
Orexin receptor type 2 [1]
  Ki: 63 nM
[2]
  Ki: 19000 nM
Homo sapiens
  Ratio Ki: 302

## CC1CCC(Oc2ccnc3c(Cl)cccc23)CN1C(=O)c1ccccc1-n1nccn1 (racemic)
Orexin receptor type 2 [1]
  Ki: 0.9 nM
[2]
  Ki: 510 nM
Homo sapiens
  Ratio Ki: 567

## C[C@@H]1CC[C@@H](Oc2ccnc3c(F)cccc23)CN1C(=O)c1ccccc1-n1nccn1
Orexin receptor type 2 [1]
  Ki: 0.6 nM
[2]
  Ki: 965 nM
Orexin receptor type 2 [3]
  IC50: 18 nM
[4]
  IC50: 3910 nM
[5]
  logD: 2.35
[6]
  fraction unbound: 0.03
[7]
  fraction unbound: 0.03
[8]
  fraction unbound: 0.029
[9]
  fraction unbound: 0.04
[10]
  solubility: 182 µM (≈ 78.5 µg/mL)
[11]
  solubility: 161 µM (≈ 69.5 µg/mL)
[12]
  clearance: 22.5 mL/min/kg
[13]
  clearance: 6.2 mL/min/kg
[14]
  half-life: 24 min
[15]
  half-life: 42 min
[16]
  AUC: 3.9 µM·h
[17]
  AUC: 16 µM·h
[18]
  Cmax: 5.65 µM
[19]
  Tmax: 22.8 min
[20]
  bioavailability: 19%
[21]
  bioavailability: 60%
Rattus norvegicus [22]
  Occ: 72%
[23]
  concentration at 0.5 h: 9.5 µM
[24]
  concentration at 0.5 h: 0.339 µM
P-gp
  Papp: 34 ×10⁻⁶ cm/s
Rattus norvegicus [25]
  Activity: Active
Rattus norvegicus [26]
  Activity: Active
Rattus norvegicus [27]
  Activity: Active
[28]
  AUC: 30.1 µM·h
[29]
  Cmax: 15.7 µM
[30]
  Tmax: 30 min
[31]
  bioavailability: 50%

## Cc1ccc(-c2ncccn2)c(C(=O)N2C[C@H](COc3ccc(F)cn3)CC[C@H]2C)c1 [FILOREXANT]
[2]
  Ki: 2.9 nM
Orexin receptor type 2 [3]
  IC50: 17 nM
[4]
  IC50: 16 nM
Homo sapiens
  Ratio Ki: 9

## Cc1cc(OC2CCC(C)N(C(=O)c3ccccc3-n3nccn3)C2)c2ccccc2n1 (racemic)
Orexin receptor type 2 [1]
  Ki: 28.9 nM
[2]
  Ki: 3600 nM
Homo sapiens
  Ratio Ki: 125

## Cc1ccc(-n2nccn2)c(C(=O)N2CCCC(COc3ccc(F)c(C)c3)C2)c1 (stereo unspecified)
Orexin receptor type 2 [1]
  Ki: 8.9 nM
[2]
  Ki: 5.5 nM
Homo sapiens
  Ratio Ki: 0.6

## COc1cnc(O[C@@H]2CC[C@@H](C)N(C(=O)c3ccccc3-n3nccn3)C2)c2ccccc12
Orexin receptor type 2 [1]
  Ki: 0.24 nM
[2]
  Ki: 0.41 nM

## CC1CCC(Oc2cccc3ccncc23)CN1C(=O)c1ccccc1-n1nccn1 (racemic)
Orexin receptor type 2 [1]
  Ki: 9.3 nM
[2]
  Ki: 900 nM
Homo sapiens
  Ratio Ki: 97

## CC1CCC(Oc2ccnc3ccccc23)CN1C(=O)c1ccccc1-n1nccn1 (racemic)
Orexin receptor type 2 [1]
  Ki: 6.8 nM
[2]
  Ki: 2700 nM
Homo sapiens
  Ratio Ki: 397

## CC1CCC(Oc2c(Br)cnc3ccccc23)CN1C(=O)c1ccccc1-n1nccn1 (racemic)
Orexin receptor type 2 [1]
  Ki: 180 nM

## CC1CCC(Oc2cc(C(F)(F)F)nc3ccccc23)CN1C(=O)c1ccccc1-n1nccn1 (racemic)
Orexin receptor type 2 [1]
  Ki: 149 nM

## CC1CCC(Oc2cccc3cnccc23)CN1C(=O)c1ccccc1-n1nccn1 (racemic)
Orexin receptor type 2 [1]
  Ki: 7.5 nM
[2]
  Ki: 415 nM
Homo sapiens
  Ratio Ki: 55

## Cc1ccc(-n2nccn2)c(C(=O)N2C[C@H](Oc3cccc4ccccc34)CC[C@H]2C)c1 (relative stereo)
Orexin receptor type 2 [1]
  Ki: 1 nM
[2]
  Ki: 13 nM
Homo sapiens
  Ratio Ki: 13

## C[C@@H]1CC[C@@H](Oc2nccc3ccccc23)CN1C(=O)c1ccccc1-n1nccn1 (relative stereo)
Orexin receptor type 2 [1]
  Ki: 0.3 nM

## CC1CCC(Oc2cccc3cccnc23)CN1C(=O)c1ccccc1-n1nccn1 (racemic)
Orexin receptor type 2 [1]
  Ki: 9.8 nM
[2]
  Ki: 760 nM
Homo sapiens
  Ratio Ki: 78

## C[C@@H]1CC[C@@H](Oc2ccnc3c(F)cccc23)CN1C(=O)c1ccccc1-c1ncccn1
Orexin receptor type 2 [1]
  Ki: 0.8 nM
[2]
  Ki: 1200 nM
Homo sapiens
  Ratio Ki: 1500

## CC1CCC(Oc2cccc3ncccc23)CN1C(=O)c1ccccc1-n1nccn1 (racemic)
Orexin receptor type 2 [1]
  Ki: 5.1 nM
[2]
  Ki: 1030 nM
Homo sapiens
  Ratio Ki: 202

## Cc1ccc(-n2nccn2)c(C(=O)N2CCCC(Oc3cccc4ccccc34)C2)c1 (stereo unspecified)
Orexin receptor type 2 [1]
  Ki: 18 nM
[2]
  Ki: 9 nM
Homo sapiens
  Ratio Ki: 0.5

## CC1CCC(Oc2ccnc3c(F)cccc23)CN1C(=O)c1ccccc1-n1nccn1 (racemic)
Orexin receptor type 2 [1]
  Ki: 1.3 nM
[2]
  Ki: 910 nM

## O=C(c1ccccc1-n1nccn1)N1CCC(F)(F)[C@@H](Oc2ccc3ccccc3n2)C1
Orexin receptor type 2 [1]
  Ki: 521 nM
[2]
  Ki: 1.3 nM

## CC1CCC(Oc2ccnc3c(Br)cccc23)CN1C(=O)c1ccccc1-n1nccn1 (racemic)
Orexin receptor type 2 [1]
  Ki: 2.6 nM
[2]
  Ki: 1100 nM
Homo sapiens
  Ratio Ki: 423

## C[C@@H]1CC[C@@H](Oc2ccnc3c(F)cccc23)CN1C(=O)c1ccccc1N(C)C
Orexin receptor type 2 [1]
  Ki: 370 nM

## CC1CCC(Oc2ccnc3ccc(Br)cc23)CN1C(=O)c1ccccc1-n1nccn1 (racemic)
Orexin receptor type 2 [1]
  Ki: 5.2 nM
[2]
  Ki: 470 nM
Homo sapiens
  Ratio Ki: 90
